Data on 1 compound can be found in ChEMBL document CHEMBL1687816, “Effect of antacids on the pharmacokinetics of raltegravir in human immunodeficiency virus-seronegative volunteers” (Antimicrob Agents Chemother, 2010).

Each structure is given as a SMILES string.

A short description of data set [1]: Tmax in HIV-seronegative healthy volunteers at 400 mg, po administered as single dose by LC-MS/MS. The data set is classed as ADME, organism-based. The note with it: human, in vivo. In a few lines:
(§1)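 Single fasted 400 mg oral dose was given alone or with 30 ml antacid in a crossover design with a 5- to 12-day washout. Fasting continued for 4 h post-dose. Plasma was assayed by LC/MS/MS (LLOQ 5 ng/ml). Cmax, Tmax and 12-h concentration were read visually from the profiles.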

A short description of data set [2]: Tmax in HIV-seronegative healthy volunteers at 400 mg, po administered as single dose by LC-MS/MS in presence of albuminium, magnesium and simethicone-containg antacid. The data set is classed as ADME, organism-based. The note with it: human, in vivo. In a few lines:
as §1

A short description of data set [3]: Drug level in HIV-seronegative healthy volunteers blood at 400 mg, po administered as single dose after 12 hrs by LC-MS/MS in presence of albuminium, magnesium and simethicone-containg antacid. Type of data set: ADME, organism-based. The conditions noted are these: human, read-out: Drug uptake. In a few lines:
as §1

A short description of data set [4]: Drug level in HIV-seronegative healthy volunteers blood at 400 mg, po administered as single dose after 12 hrs by LC-MS/MS. Type of data set: ADME, organism-based. The note with it: human, read-out: Drug uptake. In a few lines: as §1
The nature of data set [5]: Cmax in HIV-seronegative healthy volunteers at 400 mg, po administered as single dose by LC-MS/MS in presence of albuminium, magnesium and simethicone-containg antacid. Type of data set: ADME, organism-based. Set-up: dose 400 mg, route oral. The conditions noted are these: human, in vivo. The gist of the method: as §1
The nature of data set [6]: AUC (0 to infinity) in HIV-seronegative healthy volunteers at 400 mg, po administered as single dose by LC-MS/MS in presence of albuminium, magnesium and simethicone-containg antacid. Type of data set: ADME, organism-based. Set-up: dose 400 mg, time infinity, route oral. The conditions noted are these: human, plasma. The gist of the method:
(§2)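 Randomized crossover in HIV-seronegative volunteers: after an 8-h overnight fast, a single observed oral 400 mg dose was given alone or with 30 ml aluminium/magnesium/simethicone antacid, with a 5- to 12-day washout between visits. Plasma was sampled at 0.5–48 h and assayed by LC/MS/MS (13C6 internal standard, linear 5–10,000 ng/ml). Noncompartmental AUC was computed by the linear-log trapezoidal rule and reported as a geometric mean.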

Data set [7] can be described thus: Cmax in HIV-seronegative healthy volunteers at 400 mg, po administered as single dose by LC-MS/MS. Type of data set: ADME, organism-based. Set-up: dose 400 mg, route oral. The conditions noted are these: human, in vivo. In a few lines: as §1
Data set [8] can be described thus: AUC (0 to infinity) in HIV-seronegative healthy volunteers at 400 mg, po administered as single dose by LC-MS/MS. The note with it: human, plasma. The data set is classed as ADME, organism-based. Set-up: dose 400 mg, route oral, time infinity. In a few lines: as §2
Data set [9] can be described thus: AUC (0 to 12 hrs) in HIV-seronegative healthy volunteers at 400 mg, po administered as single dose by LC-MS/MS in presence of albuminium, magnesium and simethicone-containg antacid. Type of data set: ADME, organism-based. Set-up: dose 400 mg, time < 12 hr, route oral. The conditions noted are these: human, plasma. The gist of the method:
as §2

Data set [10] in a line: AUC (0 to 12 hrs) in HIV-seronegative healthy volunteers at 400 mg, po administered as single dose by LC-MS/MS. Set-up: dose 400 mg, time < 12 hr, route oral. The conditions noted are these: human, plasma. Type of data set: ADME, organism-based. The gist of the method: as §2
For data set [11], the system named is Homo sapiens. The data set is described as follows: Ratio of AUC (0 to 12 hrs) in HIV-seronegative healthy volunteers at 400 mg, po administered as single dose in presence of albuminium, magnesium and simethicone-containg antacid to AUC (0 to 12 hrs) in HIV-seronegative healthy volunteers at 400 mg, po administered as single dose. Type of data set: ADME, organism-based. The note with it: in vivo. The gist of the method:
(§3)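 Randomized crossover in HIV-seronegative volunteers: after an 8-h fast, a single oral 400 mg RAL dose was given with or without 30 ml antacid (2.7 g Mg hydroxide, 3 g Al hydroxide gel, 240 mg simethicone), with a 5–12 day washout. Plasma was sampled 0.5–48 h and assayed by LC/MS/MS (LLOQ 5 ng/ml). Noncompartmental analysis; log-transformed geometric mean ratios with 90% CI; paired t tests.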

In data set [12] the test system is Homo sapiens. The data set is described as follows: Ratio of AUC (0 to infinity) in HIV-seronegative healthy volunteers at 400 mg, po administered as single dose in presence of albuminium, magnesium and simethicone-containg antacid to AUC (0 to 12 hrs) in HIV-seronegative healthy volunteers at 400 mg, po administered as single dose. The data set is classed as ADME, organism-based. The conditions noted are these: in vivo. In a few lines:
as §3

Data set [13] relates to Homo sapiens. Put plainly: Ratio of Cmax in HIV-seronegative healthy volunteers at 400 mg, po administered as single dose in presence of albuminium, magnesium and simethicone-containg antacid to Cmax in HIV-seronegative healthy volunteers at 400 mg, po administered as single dose. The data set is classed as ADME, organism-based. The conditions noted are these: in vivo. In a few lines:
as §3

In a further data set the test system is Blood. Put plainly: Ratio of drug level in HIV-seronegative healthy volunteers blood at 400 mg after 12 hrs, po administered as single dose in presence of albuminium, magnesium and simethicone-containg antacid to drug level in HIV-seronegative healthy volunteers blood at 400 mg after 12 hrs, po administered as single dose. Type of data set: ADME, organism-based. The note with it: human, in vivo. The gist of the method: as §3

Data set [14] concerns Homo sapiens. Put plainly: Toxicity in HIV-seronegative healthy volunteers assessed as occurrence of mild headache at 400 mg, po administered as single dose. The note with it: in vivo. The data set is classed as organism-based. In a few lines:
(§4)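 Clinical adverse events were assessed during the two 12-h pharmacokinetic visits and at 24 and 48 h after a single oral 400 mg dose, given with or without 30 ml antacid. Events were graded with the 2004 Division of AIDS toxicity tables. Laboratory tests were run at screening and at 24 h post-dose.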

Data set [15] has as its system Homo sapiens. Put plainly: Toxicity in HIV-seronegative healthy volunteers assessed as occurrence of mild headache at 400 mg, po administered as single dose in presence of 30 ml albuminium, magnesium and simethicone-containg antacid. Type of data set: organism-based. The conditions noted are these: in vivo. The gist of the method: as §4
The test system of data set [16] is Homo sapiens. The data set is described as follows: Ratio of AUC (0 to infinity) in HIV-infected patients at 400 mg, po treated after 2 hrs administration of 20 mg proton pump inhibitor omeprazole to AUC (0 to infinity) in HIV-infected patients at 400 mg, po. The data set is classed as ADME, organism-based. The conditions noted are these: in vivo.
The test system of data set [17] is Homo sapiens. Put plainly: Ratio of Cmax in HIV-infected patients at 400 mg, po treated after 2 hrs administration of 20 mg proton pump inhibitor omeprazole to Cmax in HIV-infected patients at 400 mg, po. The data set is classed as ADME, organism-based. The conditions noted are these: in vivo.
The test system of data set [18] is Homo sapiens. Put plainly: Ratio of drug level in HIV-infected patients at 400 mg, po treated after 2 hrs administration of 20 mg proton pump inhibitor omeprazole after 12 hrs to drug level in HIV-infected patients at 400 mg, po after 12 hrs. Type of data set: ADME, organism-based. The conditions noted are these: in vivo.
Data set [19] in a line: Terminal half life in human at 400 mg BID. The data set is classed as ADME, organism-based. The note with it: in vivo, read-out: beta t1/2 (converted).
A short description of data set [20]: Primary phase half life in human at 400 mg BID. Type of data set: ADME, organism-based. The conditions noted are these: in vivo, read-out: alphat1/2 (converted).

With `Cc1nnc(C(=O)NC(C)(C)c2nc(C(=O)NCc3ccc(F)cc3)c(O)c(=O)n2C)o1` [RALTEGRAVIR], the Tmax (in general, the time from dosing to the highest level) in data set [1] was found to be 3 h; in data set [2], 1 h. Moreover, the concentration at 12 h in data set [3] was determined as 13 ng/mL; in [4], 37 ng/mL. The results for the peak concentration (Cmax) in data set [5] and in data set [7] were 1440 ng/mL and 945 ng/mL, respectively. Besides, the figures for the AUC(0-inf) in data set [6] and in [8] were 3420 ng·h/mL and 3540 ng·h/mL, respectively. Besides, the AUC(0-t) (as a rule, the area under the concentration-time curve up to a stated or last time point) at 12 h was 3300 ng·h/mL in data set [9] and 3040 ng·h/mL in data set [10]. Moreover, the Ratio in the data set on Homo sapiens [11] stood at 1.08; in the data set on Homo sapiens [12], 0.96; in the data set on Homo sapiens [13], 1.53; with Blood, 0.33; with Homo sapiens [16], 3; with Homo sapiens [17], 4. In addition, in the data set on Homo sapiens [18], the Ratio worked out at 1.5. For the same compound, the results for the Activity in the data set on Homo sapiens [14] and with Homo sapiens [15] were 25% and 42%, respectively. In addition, the values for the half-life in data set [19] and in [20] were 9 h and 1 h, respectively.
